Assay results of several laboratories.
Protocols differ between the studies behind these lines.
Target: Tyrosine-protein kinase receptor UFO (AXL, Homo sapiens, UniProt P30530)
Sequence (P30530 1-894, as in one of the studies): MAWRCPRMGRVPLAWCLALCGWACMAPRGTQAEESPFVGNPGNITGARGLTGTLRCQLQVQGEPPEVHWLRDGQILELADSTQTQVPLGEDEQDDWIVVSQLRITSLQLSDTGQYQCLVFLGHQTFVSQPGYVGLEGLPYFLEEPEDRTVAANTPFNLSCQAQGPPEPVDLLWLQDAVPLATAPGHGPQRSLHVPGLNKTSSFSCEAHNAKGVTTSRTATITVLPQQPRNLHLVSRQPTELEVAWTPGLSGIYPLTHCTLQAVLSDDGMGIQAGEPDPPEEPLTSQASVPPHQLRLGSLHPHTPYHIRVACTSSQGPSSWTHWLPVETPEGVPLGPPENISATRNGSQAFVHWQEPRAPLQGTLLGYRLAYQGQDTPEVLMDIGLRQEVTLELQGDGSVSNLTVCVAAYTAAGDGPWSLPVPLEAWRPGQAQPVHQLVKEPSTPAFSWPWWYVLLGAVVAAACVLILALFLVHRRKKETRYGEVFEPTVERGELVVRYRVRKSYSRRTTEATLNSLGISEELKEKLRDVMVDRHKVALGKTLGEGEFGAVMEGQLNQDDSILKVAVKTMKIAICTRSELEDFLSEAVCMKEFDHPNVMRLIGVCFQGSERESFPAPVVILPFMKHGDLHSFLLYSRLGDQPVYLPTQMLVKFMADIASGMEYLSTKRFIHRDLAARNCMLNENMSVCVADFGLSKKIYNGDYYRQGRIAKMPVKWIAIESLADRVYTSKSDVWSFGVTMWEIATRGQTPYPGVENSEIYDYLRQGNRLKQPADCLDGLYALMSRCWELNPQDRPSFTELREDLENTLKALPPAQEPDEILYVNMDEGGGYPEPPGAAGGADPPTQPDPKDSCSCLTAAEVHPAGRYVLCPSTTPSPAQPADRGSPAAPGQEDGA

SMILES	read-out	method	tested at	remaining binding
c1ccc(N2CCN(Cc3nc4ccccc4[nH]3)CC2)nc1	binding	competition with immobilised ligand	1 µM	100%
C[C@@H]1CCN(c2nccc(-c3cnn4ncccc34)n2)C1	binding	–	1 µM	86%
O=C(Nc1c[nH]nc1C(=O)NC1CCNCC1)c1cc(F)cc(F)c1	binding	competition with immobilised ligand	1 µM	100%
N[C@H]1CCN(c2nccc(-c3cnn4ncccc34)n2)C1	binding	–	1 µM	97%
CCCCN(CCCC)C(=O)CN1C[C@H](c2cc(OC)c3c(c2)OCO3)[C@@H](C(=O)O)[C@@H]1CC(C)(C)CCC	cell-free assay	competition with immobilised ligand	1 µM	100%
CCN1CCN(Cc2ccc(C(=O)Nc3ccc(C)c(Oc4ccc5c(c4)CC(=O)N5)c3)cc2C(F)(F)F)CC1	binding	competition with immobilised ligand	1 µM	98%
CN(c1nccc(-c2cnn3ncccc23)n1)C1CC1	binding	–	1 µM	78%
CC(=O)N1CCC(c2ccc(C(=O)NC3=NCCN3)cc2C(F)(F)F)CC1	cell-free assay	competition with immobilised ligand	1 µM	100%
CN(C)c1nccc(-c2cnc3ncccn23)n1	binding	–	1 µM	100%
Nc1ncc2c(n1)-c1c([nH]c3ccc(C#CC4CC4)cc13)CCCC2	binding	competition with immobilised ligand	1 µM	87%
CNC(=O)[C@@H]1CC[C@@H](n2c(-c3ccc4cnccc4c3)nc3ccc(C(=O)NCc4cccc(C(N)=O)c4)cc32)C1	binding	competition with immobilised ligand	1 µM	99%
COc1cccc(CNC(=O)c2nc3scc(COCc4ccc(C(=O)O)cc4)c3c(=O)[nH]2)c1	cell-free assay	competition with immobilised ligand	1 µM	84.2%
C[C@@H]1CN(c2ccc3ncc(-c4ccc5[nH]nc(C6CC6)c5c4)n3n2)C[C@H](C)O1	binding	competition with immobilised ligand	0.5 µM	60%
Cc1cnc(Nc2ccc(C(=O)N3CCC(N4CCCC4)CC3)cc2)nc1-c1cc2ccccc2s1	binding	competition with immobilised ligand	1 µM	1%
CCc1ccccc1C(=O)Nc1n[nH]c2c(C)c(F)c(C3C(C#N)=C(C)N(C)C(C)=C3C#N)cc12	binding	competition with immobilised ligand	1 µM	100%
COc1ncc2cc3ccccc3nc2c1C#N	cell-free assay	competition with immobilised ligand	5 µM	92%
Cc1nccc(COC(=O)N2C[C@@H]3[C@@H](CNC(=O)c4ccc5[nH]nnc5c4)[C@@H]3C2)n1	cell-free assay	competition with immobilised ligand	1 µM	88%
CC(C)(C)c1ccc(-c2nc(CBr)nn2-c2cccc(O)c2)cc1	cell-free assay	competition with immobilised ligand	10 µM	84%
CC1CCCN1c1nccc(-c2cnn3ncccc23)n1 (stereo not drawn)	binding	–	1 µM	100%
O=C(c1ccc(Nc2ncc(Cl)c(-c3ccc(Cl)s3)n2)cc1)N1CCC(N2CCCC2)CC1	binding	competition with immobilised ligand	1 µM	28%
CN(CCCC(F)(F)F)c1nccc(-c2cnn3ncccc23)n1	binding	–	1 µM	75%
O=C(c1ccc(Nc2ncc(Cl)c(-c3cc4ccccc4s3)n2)cc1)N1CCC(N2CCCC2)CC1	binding	competition with immobilised ligand	1 µM	1.4%
C[C@@H](c1cccc(C#N)c1)n1cc(Cl)cc(C(N)=O)c1=N	cell-free assay	competition with immobilised ligand	1 µM	100%
c1cncc(-c2cccc(Nc3nccc(NC4CCCCC4)n3)c2)c1	binding	competition with immobilised ligand	10 µM	4%
